Consider 1 compound from ChEMBL document CHEMBL1147762, “A new chemical tool for exploring the physiological function of the PDE2 isozyme” (Bioorg Med Chem Lett, 2006).

For one data set, the target named is Phosphodiesterase 1 (Homo sapiens, UniProt P54750+Q01064+Q14123). Briefly: Inhibitory activity against PDE1 by scintillation proximity assay. Format: protein assay. The procedure, abridged: (§1)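 Phosphodiesterase inhibition run as a scintillation proximity assay, with enzyme at a concentration in the linear range. Final substrate was 1 µM, below one-third of the enzyme K_M, so that IC50 approximates Ki. Values are means of n experiments with standard deviation.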

Data set [1] concerns the target cGMP-dependent 3',5'-cyclic phosphodiesterase (Homo sapiens, UniProt O00408). Briefly: Inhibitory activity against PDE2 by scintillation proximity assay. The procedure, abridged: as §1
The target of another data set is Phosphodiesterase 3 (Homo sapiens, UniProt Q14432+Q13370). Briefly: Inhibitory activity against PDE3 by scintillation proximity assay. The class given is protein assay. The procedure, abridged:
as §1

Data set [2] has as its target 3',5'-cyclic-AMP phosphodiesterase 4A (Homo sapiens, UniProt P27815). Briefly: Inhibitory activity against PDE4A by scintillation proximity assay. In short, it runs like this:
as §1

In data set [3] the target is 3',5'-cyclic-AMP phosphodiesterase 4B (Homo sapiens, UniProt Q07343). Description: Inhibitory activity against PDE4B by scintillation proximity assay. In short, it runs like this: as §1
Data set [4] deals with 3',5'-cyclic-AMP phosphodiesterase 4C (Homo sapiens, UniProt Q08493). Description: Inhibitory activity against PDE4C by scintillation proximity assay. In short, it runs like this: (§2)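 Scintillation proximity assay for phosphodiesterase inhibition. Enzyme is used at a concentration within the linear range, and its KM was measured. Final substrate concentration is 1 µM, below one-third of KM, so IC50 approximates Ki. Results are means of n experiments with standard deviation.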

The target in data set [5] is 3',5'-cyclic-AMP phosphodiesterase 4D (Homo sapiens, UniProt Q08499). Briefly: Inhibitory activity against PDE4D by scintillation proximity assay. In short, it runs like this:
as §2

Data set [6] has as its target cGMP-specific 3',5'-cyclic phosphodiesterase (Homo sapiens, UniProt O76074). Briefly: Inhibitory activity against PDE5 by scintillation proximity assay. In short, it runs like this:
as §2

For data set [7], the target named is High affinity cAMP-specific and IBMX-insensitive 3',5'-cyclic phosphodiesterase 8A (Homo sapiens, UniProt O60658). Briefly: Inhibitory activity against PDE8A by scintillation proximity assay. The procedure, abridged: as §2
Data set [8] has as its target High affinity cAMP-specific and IBMX-insensitive 3',5'-cyclic phosphodiesterase 8B (Homo sapiens, UniProt O95263). Briefly: Inhibitory activity against PDE8B by scintillation proximity assay. The procedure, abridged: as §2
Data set [9] addresses High affinity cGMP-specific 3',5'-cyclic phosphodiesterase 9A (Homo sapiens, UniProt O76083). Description: Inhibitory activity against PDE9 by scintillation proximity assay. In short, it runs like this: as §2
Data set [10] deals with cAMP and cAMP-inhibited cGMP 3',5'-cyclic phosphodiesterase 10A (Homo sapiens, UniProt Q9Y233). Description: Inhibitory activity against PDE10 by scintillation proximity assay. In short, it runs like this: as §1
Data set [11] can be described thus: Half life in rat liver microsome. Format: ADME. The settings on record: liver microsomes.
Data set [12] can be described thus: Apical Caco-2 cell membrane permeability. The class given is ADME, cell-based. The settings on record: human.
The nature of data set [13]: Basolateral Caco-2 cell membrane permeability. The settings on record: human. The class given is ADME, cell-based.
Data set [14] is described as follows: Turbidimetric solubility at pH 7. The class given is ADME, organism-based, Homo sapiens.

3',5'-cyclic-AMP phosphodiesterase 4D, sequence (Q08499 whole entry): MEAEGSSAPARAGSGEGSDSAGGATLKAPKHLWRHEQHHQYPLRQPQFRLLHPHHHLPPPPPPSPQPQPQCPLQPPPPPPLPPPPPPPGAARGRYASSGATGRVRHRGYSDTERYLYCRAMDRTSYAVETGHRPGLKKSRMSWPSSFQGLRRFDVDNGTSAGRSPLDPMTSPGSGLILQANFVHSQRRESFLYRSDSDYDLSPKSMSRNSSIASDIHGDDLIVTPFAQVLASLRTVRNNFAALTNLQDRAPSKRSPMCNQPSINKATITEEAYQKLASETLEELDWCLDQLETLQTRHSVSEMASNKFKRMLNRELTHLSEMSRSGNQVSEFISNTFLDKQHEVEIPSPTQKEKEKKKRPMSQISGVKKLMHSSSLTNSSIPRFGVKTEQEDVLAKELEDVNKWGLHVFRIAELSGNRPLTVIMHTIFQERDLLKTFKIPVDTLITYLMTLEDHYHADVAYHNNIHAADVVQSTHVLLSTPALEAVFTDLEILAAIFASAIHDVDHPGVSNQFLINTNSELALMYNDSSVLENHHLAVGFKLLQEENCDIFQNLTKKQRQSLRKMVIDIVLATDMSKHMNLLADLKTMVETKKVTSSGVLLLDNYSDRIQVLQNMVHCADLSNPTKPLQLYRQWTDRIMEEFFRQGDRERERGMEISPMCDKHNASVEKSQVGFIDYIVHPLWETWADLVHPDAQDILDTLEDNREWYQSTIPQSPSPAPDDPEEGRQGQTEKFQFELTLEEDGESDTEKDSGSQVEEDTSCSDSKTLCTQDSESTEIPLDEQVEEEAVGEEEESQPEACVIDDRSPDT
cGMP-dependent 3',5'-cyclic phosphodiesterase, sequence (O00408 whole entry): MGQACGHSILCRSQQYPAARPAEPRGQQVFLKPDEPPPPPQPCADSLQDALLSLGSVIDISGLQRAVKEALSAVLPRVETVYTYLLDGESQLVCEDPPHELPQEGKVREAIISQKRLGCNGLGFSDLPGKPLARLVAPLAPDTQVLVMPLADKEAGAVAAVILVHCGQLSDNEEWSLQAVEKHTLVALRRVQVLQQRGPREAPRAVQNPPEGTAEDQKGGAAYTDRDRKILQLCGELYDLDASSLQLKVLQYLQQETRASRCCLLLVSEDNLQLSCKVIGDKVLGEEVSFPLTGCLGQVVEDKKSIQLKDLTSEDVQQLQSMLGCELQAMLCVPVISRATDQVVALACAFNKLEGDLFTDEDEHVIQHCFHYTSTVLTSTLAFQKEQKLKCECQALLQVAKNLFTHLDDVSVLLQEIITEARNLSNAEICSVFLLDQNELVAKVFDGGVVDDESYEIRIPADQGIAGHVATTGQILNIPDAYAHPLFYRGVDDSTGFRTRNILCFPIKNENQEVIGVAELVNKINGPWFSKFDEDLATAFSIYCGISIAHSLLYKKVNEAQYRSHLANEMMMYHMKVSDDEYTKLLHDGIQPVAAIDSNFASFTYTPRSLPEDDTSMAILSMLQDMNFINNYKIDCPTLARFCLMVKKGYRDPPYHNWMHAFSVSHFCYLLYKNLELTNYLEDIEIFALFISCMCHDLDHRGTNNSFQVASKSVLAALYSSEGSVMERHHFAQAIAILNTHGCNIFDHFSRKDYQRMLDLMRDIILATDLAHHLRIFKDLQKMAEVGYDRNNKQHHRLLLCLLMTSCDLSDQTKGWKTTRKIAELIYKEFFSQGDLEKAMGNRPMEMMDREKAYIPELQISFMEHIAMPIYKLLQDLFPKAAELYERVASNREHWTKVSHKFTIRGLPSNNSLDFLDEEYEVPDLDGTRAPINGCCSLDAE
3',5'-cyclic-AMP phosphodiesterase 4B, sequence (Q07343 whole entry): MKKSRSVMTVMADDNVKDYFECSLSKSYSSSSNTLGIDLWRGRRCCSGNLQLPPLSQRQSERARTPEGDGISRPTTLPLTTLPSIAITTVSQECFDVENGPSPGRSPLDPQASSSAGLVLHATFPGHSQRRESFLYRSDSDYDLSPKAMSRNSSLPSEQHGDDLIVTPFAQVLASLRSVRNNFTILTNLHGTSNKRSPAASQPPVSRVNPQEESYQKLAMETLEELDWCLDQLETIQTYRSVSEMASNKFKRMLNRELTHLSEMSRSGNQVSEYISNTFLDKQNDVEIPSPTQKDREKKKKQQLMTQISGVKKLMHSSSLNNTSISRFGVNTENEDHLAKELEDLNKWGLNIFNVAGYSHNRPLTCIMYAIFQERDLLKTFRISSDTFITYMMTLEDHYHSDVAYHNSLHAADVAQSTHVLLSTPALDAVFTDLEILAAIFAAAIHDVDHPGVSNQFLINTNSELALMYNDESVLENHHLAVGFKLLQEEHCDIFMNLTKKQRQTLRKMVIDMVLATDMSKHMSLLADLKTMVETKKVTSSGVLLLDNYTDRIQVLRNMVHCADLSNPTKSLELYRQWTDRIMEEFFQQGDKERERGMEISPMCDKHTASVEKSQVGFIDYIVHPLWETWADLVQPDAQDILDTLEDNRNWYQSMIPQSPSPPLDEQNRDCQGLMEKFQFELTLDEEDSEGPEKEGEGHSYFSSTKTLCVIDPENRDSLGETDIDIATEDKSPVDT
High affinity cAMP-specific and IBMX-insensitive 3',5'-cyclic phosphodiesterase 8B, sequence (O95263 whole entry): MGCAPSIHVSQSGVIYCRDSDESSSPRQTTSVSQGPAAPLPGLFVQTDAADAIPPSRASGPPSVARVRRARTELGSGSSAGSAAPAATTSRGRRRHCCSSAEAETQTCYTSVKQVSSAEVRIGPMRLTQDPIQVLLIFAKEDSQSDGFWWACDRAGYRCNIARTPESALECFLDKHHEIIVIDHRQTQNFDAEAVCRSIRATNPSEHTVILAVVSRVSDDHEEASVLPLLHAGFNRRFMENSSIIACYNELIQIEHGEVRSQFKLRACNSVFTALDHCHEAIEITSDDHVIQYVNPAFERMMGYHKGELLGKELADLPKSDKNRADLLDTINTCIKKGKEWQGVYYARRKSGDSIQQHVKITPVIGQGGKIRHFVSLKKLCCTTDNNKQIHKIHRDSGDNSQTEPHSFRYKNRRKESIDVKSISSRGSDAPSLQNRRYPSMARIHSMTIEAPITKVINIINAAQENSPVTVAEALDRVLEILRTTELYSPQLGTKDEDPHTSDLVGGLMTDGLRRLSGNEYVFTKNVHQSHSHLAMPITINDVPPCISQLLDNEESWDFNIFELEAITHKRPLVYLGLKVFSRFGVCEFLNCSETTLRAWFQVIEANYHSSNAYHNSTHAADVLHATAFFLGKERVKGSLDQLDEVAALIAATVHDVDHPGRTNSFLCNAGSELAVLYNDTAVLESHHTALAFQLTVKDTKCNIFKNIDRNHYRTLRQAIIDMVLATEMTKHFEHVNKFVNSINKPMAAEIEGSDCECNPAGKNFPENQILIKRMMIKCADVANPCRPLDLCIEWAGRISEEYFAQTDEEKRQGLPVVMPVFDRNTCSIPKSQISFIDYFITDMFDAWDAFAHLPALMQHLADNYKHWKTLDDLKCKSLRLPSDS
cAMP and cAMP-inhibited cGMP 3',5'-cyclic phosphodiesterase 10A, sequence (Q9Y233 whole entry): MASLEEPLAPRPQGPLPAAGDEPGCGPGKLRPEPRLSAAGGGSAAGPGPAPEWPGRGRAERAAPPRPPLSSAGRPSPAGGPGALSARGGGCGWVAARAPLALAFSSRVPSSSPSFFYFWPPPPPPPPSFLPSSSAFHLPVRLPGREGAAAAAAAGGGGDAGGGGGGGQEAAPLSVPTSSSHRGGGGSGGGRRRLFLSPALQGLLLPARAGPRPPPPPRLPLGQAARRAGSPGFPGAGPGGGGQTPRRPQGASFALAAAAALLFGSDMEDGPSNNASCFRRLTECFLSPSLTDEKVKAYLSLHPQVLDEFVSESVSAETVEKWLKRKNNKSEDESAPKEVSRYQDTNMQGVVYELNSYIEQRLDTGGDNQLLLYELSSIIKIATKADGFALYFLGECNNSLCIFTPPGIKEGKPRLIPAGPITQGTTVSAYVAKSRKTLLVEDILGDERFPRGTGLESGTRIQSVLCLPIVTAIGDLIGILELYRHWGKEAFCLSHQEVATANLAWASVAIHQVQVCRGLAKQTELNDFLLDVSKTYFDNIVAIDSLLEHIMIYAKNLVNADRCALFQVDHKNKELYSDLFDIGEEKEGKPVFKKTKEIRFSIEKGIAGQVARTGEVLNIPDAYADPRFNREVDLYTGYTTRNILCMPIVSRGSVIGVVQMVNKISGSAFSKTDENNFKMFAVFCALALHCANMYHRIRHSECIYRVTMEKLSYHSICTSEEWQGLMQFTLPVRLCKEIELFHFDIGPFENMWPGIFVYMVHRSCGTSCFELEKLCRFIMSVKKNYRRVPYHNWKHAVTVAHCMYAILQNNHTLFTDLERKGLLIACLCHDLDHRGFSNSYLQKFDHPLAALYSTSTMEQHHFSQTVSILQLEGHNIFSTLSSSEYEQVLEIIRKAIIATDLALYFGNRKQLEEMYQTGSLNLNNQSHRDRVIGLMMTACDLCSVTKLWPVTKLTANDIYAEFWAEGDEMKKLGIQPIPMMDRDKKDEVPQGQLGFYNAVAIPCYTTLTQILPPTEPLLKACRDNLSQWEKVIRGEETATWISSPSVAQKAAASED
High affinity cGMP-specific 3',5'-cyclic phosphodiesterase 9A, sequence (O76083 whole entry): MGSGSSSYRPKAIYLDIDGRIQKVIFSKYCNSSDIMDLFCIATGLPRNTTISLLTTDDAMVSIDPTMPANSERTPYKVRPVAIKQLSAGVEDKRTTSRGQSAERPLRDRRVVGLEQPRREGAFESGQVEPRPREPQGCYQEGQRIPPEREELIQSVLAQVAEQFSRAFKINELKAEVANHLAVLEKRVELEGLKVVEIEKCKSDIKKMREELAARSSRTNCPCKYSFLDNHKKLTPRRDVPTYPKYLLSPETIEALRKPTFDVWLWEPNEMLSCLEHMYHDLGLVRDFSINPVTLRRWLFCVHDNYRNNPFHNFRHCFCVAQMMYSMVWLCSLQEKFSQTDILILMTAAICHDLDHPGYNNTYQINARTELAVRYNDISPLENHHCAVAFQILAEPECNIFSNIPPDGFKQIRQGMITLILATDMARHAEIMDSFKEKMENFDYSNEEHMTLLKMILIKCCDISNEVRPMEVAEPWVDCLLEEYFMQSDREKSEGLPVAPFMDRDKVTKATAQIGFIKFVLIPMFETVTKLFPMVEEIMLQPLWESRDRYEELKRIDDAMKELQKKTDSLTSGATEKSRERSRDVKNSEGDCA

Turning to `CCCCCC[C@H]([C@H](C)O)n1cnc2c(N)ncnc21` [(+)-EHNA], the IC50 against Phosphodiesterase 1 was more than 16 µM; in data set [1], 635 nM; against Phosphodiesterase 3 it was more than 16 µM; in data set [2], more than 16 µM; in data set [3], more than 16 µM; in data set [4], more than 16 µM. The IC50 in data set [5], in data set [6], in [7], in data set [8], in [9] and in data set [10] was more than 16 µM each time. In addition, the half-life in data set [11] was 31 min. Moreover, the apparent permeability (Papp) in [12] amounted to 34 ×10⁻⁶ cm/s; in data set [13], 18 ×10⁻⁶ cm/s. The same compound had a kinetic solubility in [14] of more than 65 µg/mL.
